Molecules are shown by their SMILES. Converted amounts (≈) assume the structure as drawn. Some results are limits rather than exact numbers.

Experiment [1] relates to Candida albicans. In words: Antifungal activity against Candida albicans by serial dilution test. The format is functional. The procedure, abridged: (§1)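 Yeasts tested by serial dilution in YMG medium (glucose 1%, malt extract 1%, yeast extract 0.4%).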
Experiment [2] deals with Eremothecium coryli. The experiment can be described thus: Antifungal activity against Nematospora coryli by serial dilution test. The experiment is classed as functional. The procedure, abridged: as §1
In experiment [3] the test system is Rhizomucor miehei. In words: Inhibition of conidial germination in Mucor miehei. The format is functional. The procedure, abridged:
(§2)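 Conidia from 10-day-old cultures were pelleted (1000g, 10 min) and resuspended in distilled water. Each well held 0.5 × 10⁴ conidia in 0.2 mL distilled water and was incubated 16 h at 28 °C. Germinated conidia were counted under an inverted microscope: triplicates, 3 × 100 conidia. The value is the IC100, the concentration for complete germination inhibition.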

The subject of experiment [4] is Proteus vulgaris. In words: Antibacterial activity against Proteus vulgaris by serial dilution test. The experiment is classed as functional. The procedure, abridged:
(§3)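 Serial broth dilution in nutrient broth.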

Experiment [5] concerns Pyricularia grisea. In words: Inhibition of conidial germination in Magnaporthe grisea. The format is functional. The procedure, abridged:
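M. grisea strain 70-15, grown on CM medium. Conidia were harvested from plates kept at 28 °C on a 16 h light/8 h dark cycle (24 °C in the dark). They were pelleted (1000g, 10 min) and resuspended in distilled water. Each well held 0.5 × 10⁴ conidia/0.2 mL water, 16 h at 28 °C. Germinated conidia were counted microscopically: triplicates, 3 × 100. Value given as IC100.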

Experiment [6] relates to Bacillus subtilis. In words: Antibacterial activity against Bacillus subtilis ATCC 6633 by serial dilution test. The experiment is classed as functional. The method, boiled down: as §3
For experiment [7], the system named is HepG2. In words: Cytotoxicity against human HepG2 cells at 50 ug/ml. The format is functional, cell-based.
The subject of experiment [8] is Saccharomyces cerevisiae. The experiment can be described thus: Antifungal activity against Saccharomyces cerevisiae by serial dilution test. The format is functional. The method, boiled down: as §1
Experiment [9] has as its system Penicillium chrysogenum. The experiment can be described thus: Inhibition of conidial germination in Penicillium notatum. The experiment is classed as functional. The method, boiled down: as §2
For experiment [10], the system named is Enterobacter cloacae subsp. dissolvens. In words: Antibacterial activity against Enterobacter dissolvens by serial dilution test. The experiment is classed as functional. The method, boiled down:
as §3

Experiment [11] concerns HeLa S3. The experiment can be described thus: Cytotoxicity against human HeLaS3 cells at 50 ug/ml. The format is functional, cell-based.
Experiment [12] concerns Brevibacillus brevis. The experiment can be described thus: Antibacterial activity against Bacillus brevis ATCC 9999 by serial dilution test. The experiment is classed as functional. The method, boiled down: as §3
Experiment [13] relates to Botrytis cinerea. In words: Inhibition of conidial germination in Botrytis cinerea. The format is functional. The method, boiled down: as §2
Experiment [14] concerns Micrococcus luteus. The experiment can be described thus: Antibacterial activity against Micrococcus luteus by serial dilution test. The experiment is classed as functional. The method, boiled down: as §3
The subject of experiment [15] is Escherichia coli. In words: Antibacterial activity against Escherichia coli K-12 by serial dilution test. The experiment is classed as functional. The method, boiled down:
as §3

Experiment [16] has as its system Pseudomonas fluorescens. The experiment can be described thus: Antibacterial activity against Pseudomonas fluorescens by serial dilution test. The experiment is classed as functional. The method, boiled down:
as §3

The test system of experiment [17] is Phytophthora infestans. The experiment can be described thus: Inhibition of conidial germination in Phytophthora infestans. The format is functional. The procedure, abridged:
as §2

Experiment [18] relates to Staphylococcus aureus. In words: Antibacterial activity against Staphylococcus aureus by serial dilution test. The experiment is classed as functional. The procedure, abridged:
as §3

The subject of experiment [19] is Paecilomyces variotii. The experiment can be described thus: Inhibition of conidial germination in Paecilomyces variotii. The format is functional. The procedure, abridged:
as §2

Regarding `C[C@@H]1[C@H](O)[C@@H](C)/C=C/C=C/C=C/C=C/C=C/C=C/C=C/[C@H](O[C@@H]2O[C@H](C)[C@@H](O)[C@H](N)[C@@H]2O)C[C@@H]2O[C@](O)(C[C@@H](O)C[C@@H](O)[C@H](O)CC[C@@H](O)C[C@@H](O)CC(=O)O[C@H]1C)C[C@H](O)[C@H]2C(=O)O` [AMPHOTERICIN B], the MIC in [1] was 10 µg/mL (≈ 10.8 µM); in experiment [2], 15 µg/mL (≈ 16.2 µM); in experiment [3] (Rhizomucor miehei), 5 µg/mL (≈ 5.41 µM).

For `CN[C@@H]1[C@H](O[C@H]2[C@H](O[C@H]3[C@H](O)[C@@H](O)[C@H](N=C(N)N)[C@@H](O)[C@@H]3N=C(N)N)O[C@@H](C)[C@]2(O)C=O)O[C@@H](CO)[C@H](O)[C@H]1O.CN[C@@H]1[C@H](O[C@H]2[C@H](O[C@H]3[C@H](O)[C@@H](O)[C@H](N=C(N)N)[C@@H](O)[C@@H]3N=C(N)N)O[C@@H](C)[C@]2(O)C=O)O[C@@H](CO)[C@H](O)[C@H]1O.O=S(=O)(O)O.O=S(=O)(O)O.O=S(=O)(O)O` [STREPTOMYCIN SULFATE], the minimum inhibitory concentration (MIC) in experiment [4] stood at 5 µg/mL.

For the compound `COC(=O)C1(O)C(=O)C(C)=COc2oc3cccc(O)c3c(=O)c21` (stereo not drawn) [XANTHEPINONE], the MIC in experiment [1] was 50 µg/mL (≈ 150 µM); in experiment [6], more than 50 µg/mL; in experiment [2] it was 10 µg/mL (≈ 30.1 µM); in experiment [4] it was 50 µg/mL (≈ 150 µM); in experiment [8] it was 25 µg/mL (≈ 75.2 µM); in experiment [10], more than 50 µg/mL. Moreover, the MIC in [12] is more than 50 µg/mL; in [14], more than 50 µg/mL; in [15], more than 50 µg/mL; in experiment [16], more than 50 µg/mL; in experiment [18], 50 µg/mL (≈ 150 µM). For the same compound, the IC100 in experiment [5] worked out at 2 µg/mL; in experiment [9], 25 µg/mL; in experiment [13], 10 µg/mL; in experiment [17], 5 µg/mL; in experiment [3], 25 µg/mL; in experiment [19], 50 µg/mL. Moreover, the Activity result in [7] and in experiment [11] was “Not toxic” throughout.

A word on the MIC: it is the smallest concentration in the dilution series that meets the test's criterion for growth inhibition.

The record behind these values is ChEMBL document CHEMBL1154333, “Xanthepinone, an antimicrobial polyketide from a soil fungus closely related to Phoma medicaginis” (2009).
